Measurements as given in ChEMBL document CHEMBL1154792, “chi-Conopeptide pharmacophore development: toward a novel class of norepinephrine transporter inhibitor (Xen2174) for pain” (J Med Chem, 2009).
Active and inactive are the calls of the source. Where a SMILES comes first, the peptide text is derived from it. Bridges are numbered along the chain shown (N, C = ends). [ ]: non-standard residue; d: D form. Pro(3S-OH) = O=C(O)[C@H]1NCC[C@@H]1O; pGlu = O=C1CC[C@@H](C(=O)O)N1

Key:
Rattus norvegicus [1] = assay: Antiallodynic activity in CCI rat pain model assessed as efficayin ipsilateral hind paw withdrawal threshold at 1 nM, iv after 3 hrs; assay type: functional, organism-based
Summary of the method: (§1)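 Unilateral chronic constriction injury of the sciatic nerve in rats. At 14 days post-surgery, a single bolus was given via a chronically implanted intrathecal cannula; morphine and vehicle were comparators. Mechanical allodynia was measured with calibrated von Frey filaments as paw withdrawal threshold in the ipsilateral hindpaw, relative to the pre-dose value. Three animals per analogue; dose chosen from NET potency.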

[2] = (§2) Displacement of [3H]nisoxetine from rat NET expressed in COS7 cells; assay type: cell-based; details: cos-7
COS-7 [3] = assay: Inhibition of rat NET expressed in COS7 cells assessed as inhibition of [3H]norepinephrine uptake; assay type: cell-based
Rattus norvegicus [4] = species on record: Rattus norvegicus; assay: Toxicity in CCI rat pain model assessed as side effects; assay type: organism-based; details: in vivo
Summary of the method: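 Rats with unilateral sciatic chronic constriction injury received a single intrathecal bolus via an implanted cannula 14 days after surgery, with morphine and vehicle as comparators. Compound-related behavioural observations were recorded alongside von Frey paw-withdrawal testing. Three animals per analogue.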

[5] = biological target: T1, Sodium-dependent noradrenaline transporter (Homo sapiens, UniProt P23975); details: COS-7
[6] = biological target: T1, Sodium-dependent noradrenaline transporter; assay: Displacement of [3H]nisoxetine from human NET expressed in COS7 cells; assay type: cell-based, COS-7; details: for Activity: COS-7
Summary of the method: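 Membranes from COS-7 cells transfected with human NET were incubated with [3H]nisoxetine (4.3 nM) with or without peptide (1 nM to 100 μM, triplicate) for 1 h at RT. Filter-retained radioactivity was counted by liquid scintillation, and values are given as pIC50. Data are means of 2–5 experiments in triplicate; peptide concentration was set by calibrated HPLC at 214 nm.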

[7] = biological target: T1, Sodium-dependent noradrenaline transporter; assay: Inhibition of human NET expressed in COS7 cells assessed as inhibition of [3H]norepinephrine uptake at 1 uM; assay type: cell-based; details: COS-7
COS-7 [8] = assay: as §2; assay type: cell-based
Rattus norvegicus [9] = assay: Antiallodynic activity in CCI rat pain model assessed as efficayin ipsilateral hind paw withdrawal threshold at 0.2 nM, iv; assay type: functional, organism-based; summary of the method: as §1

T1 sequence (P23975 whole entry): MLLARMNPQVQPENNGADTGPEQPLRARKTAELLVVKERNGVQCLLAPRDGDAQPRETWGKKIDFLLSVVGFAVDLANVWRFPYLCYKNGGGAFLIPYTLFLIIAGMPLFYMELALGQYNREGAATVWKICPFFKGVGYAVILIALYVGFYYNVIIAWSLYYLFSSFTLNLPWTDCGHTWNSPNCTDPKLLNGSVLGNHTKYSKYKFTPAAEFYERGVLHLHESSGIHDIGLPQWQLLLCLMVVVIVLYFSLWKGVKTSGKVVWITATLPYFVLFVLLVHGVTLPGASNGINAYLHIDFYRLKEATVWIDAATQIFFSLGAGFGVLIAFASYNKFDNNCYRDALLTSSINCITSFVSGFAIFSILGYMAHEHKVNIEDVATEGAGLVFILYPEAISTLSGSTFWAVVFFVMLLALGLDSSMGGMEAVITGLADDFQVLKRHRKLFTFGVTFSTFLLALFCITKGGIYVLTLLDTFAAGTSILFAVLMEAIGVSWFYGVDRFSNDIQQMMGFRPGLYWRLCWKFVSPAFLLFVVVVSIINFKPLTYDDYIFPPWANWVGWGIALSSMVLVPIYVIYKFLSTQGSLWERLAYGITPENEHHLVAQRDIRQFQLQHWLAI

| SMILES | Activity (Rattus norvegicus [4]) | Activity [6] | further results |
| --- | --- | --- | --- |
| CC(C)C[C@@H]1NC(=O)[C@H](CCCCN)NC(=O)[C@H](Cc2ccc(O)cc2)NC(=O)CNC(=O)[C@@H]2CSSC[C@H](NC1=O)C(=O)N[C@@H](Cc1cnc[nH]1)C(=O)N1CC[C@H](O)[C@H]1C(=O)N[C@H](C(=O)O)CSSC[C@H](NC(=O)[C@@H](NC(=O)CNC(=O)[C@@H]1CCC(=O)N1)C(C)C)C(=O)N2 | Toxic |  | Activity (Rattus norvegicus [1]): Active; pIC50 [2]: 6.67; logEC50 (COS-7 [3]): -6.67; logEC50 [5]: -6.74; IC50 [6]: 182 nM; Activity [7]: Active |
| CC(C)C[C@@H]1NC(=O)[C@H](CCCCN)NC(=O)[C@H](Cc2ccc(O)cc2)NC(=O)CNC(=O)[C@@H]2CSSC[C@H](NC1=O)C(=O)N[C@@H](Cc1cnc[nH]1)C(=O)N1CC[C@H](O)[C@H]1C(=O)N[C@H](C(=O)O)CSSC[C@H](NC(=O)[C@@H](NC(=O)CNC(=O)[C@H](N)CCCNC(=N)N)C(C)C)C(=O)N2 | Toxic |  |  |
| CC(C)C[C@@H]1NC(=O)[C@H](CCCCN)NC(=O)[C@H](Cc2ccc(O)cc2)NC(=O)CNC(=O)[C@@H]2CSSC[C@H](NC1=O)C(=O)N[C@@H](Cc1cnc[nH]1)C(=O)N1CC[C@H](O)[C@H]1C(=O)N[C@H](C(=O)O)CSSC[C@H](NC(=O)[C@@H](NC(=O)CNC(=O)[C@H](CC(N)=O)NC(=O)[C@@H](N)Cc1c[nH]c3ccccc13)C(C)C)C(=O)N2 | Toxic |  |  |
| CCCC[C@H](N)C(=O)NCC(=O)N[C@H](C(=O)N[C@H]1CSSC[C@@H](C(=O)O)NC(=O)[C@@H]2[C@@H](O)CCN2C(=O)[C@H](Cc2cnc[nH]2)NC(=O)[C@@H]2CSSC[C@H](NC1=O)C(=O)NCC(=O)N[C@@H](Cc1ccc(O)cc1)C(=O)N[C@@H](CCCCN)C(=O)N[C@@H](CC(C)C)C(=O)N2)C(C)C | Toxic |  |  |
| CC(C)C[C@@H]1NC(=O)[C@H](CCCCN)NC(=O)[C@H](Cc2ccc(O)cc2)NC(=O)CNC(=O)[C@@H]2CSSC[C@H](NC1=O)C(=O)N[C@@H](Cc1cnc[nH]1)C(=O)N1CC[C@H](O)[C@H]1C(=O)N[C@H](C(=O)O)CSSC[C@H](NC(=O)[C@@H](NC(=O)CNC(=O)[C@H](N)CC(N)=O)C(C)C)C(=O)N2 | Toxic |  |  |
| CC(C)C[C@@H]1NC(=O)[C@H](CCCCN)NC(=O)[C@H](Cc2ccc(O)cc2)NC(=O)CNC(=O)[C@@H]2CSSC[C@H](NC1=O)C(=O)N[C@@H](Cc1cnc[nH]1)C(=O)N[C@H](CCCCN)C(=O)N[C@H](C(=O)O)CSSC[C@H](NC(=O)[C@@H](NC(=O)CNC(=O)[C@@H]1CCC(=O)N1)C(C)C)C(=O)N2 |  | Active | Activity (COS-7 [8]): Active |
| CC(C)C[C@@H]1NC(=O)[C@H](CCCCN)NC(=O)[C@H](Cc2ccccc2)NC(=O)CNC(=O)[C@@H]2CSSC[C@H](NC1=O)C(=O)N[C@@H](Cc1cnc[nH]1)C(=O)N1CC[C@H](O)[C@H]1C(=O)N[C@H](C(=O)O)CSSC[C@H](NC(=O)[C@@H](NC(=O)CNC(=O)[C@@H]1CCC(=O)N1)C(C)C)C(=O)N2 ([pGlu]GVCCGFKLCH[Pro(3S-OH)]C-OH; disulfide 4-13, 5-10) |  | inactive |  |
| COc1ccc(C[C@H]2CC(=O)N[C@@H](CCCCN)C(=O)N[C@@H](CC(C)C)C(=O)N[C@H]3CSSC[C@H](NC(=O)[C@@H](NC(=O)[C@@H](NC(=O)CNC(=O)[C@@H]4CCC(=O)N4)C(C)C)CSSC[C@@H](C(=O)O)NC(=O)[C@@H]4[C@@H](O)CCN4C(=O)[C@H](Cc4cnc[nH]4)NC3=O)C(=O)NCC(=O)N2)cc1 |  | inactive |  |
| CC(C)C[C@@H]1NC(=O)[C@H](CCCCN)NC(=O)[C@H](Cc2ccc(O)cc2)NC(=O)CNC(=O)[C@@H]2CSSC[C@H](NC1=O)C(=O)N[C@@H](Cc1cnc[nH]1)C(=O)N1CC[C@H](O)[C@H]1C(=O)N[C@H](C(=O)O)CSSC[C@@H](NC(=O)[C@@H](NC(=O)CNC(=O)[C@@H]1CCC(=O)N1)C(C)C)C(=O)N2 |  | inactive |  |
| CC(C)C[C@@H]1NC(=O)[C@H](CCCCN)NC(=O)[C@H](CCC(=O)O)NC(=O)CNC(=O)[C@@H]2CSSC[C@H](NC1=O)C(=O)N[C@@H](Cc1cnc[nH]1)C(=O)N1CC[C@H](O)[C@H]1C(=O)N[C@H](C(=O)O)CSSC[C@H](NC(=O)[C@@H](NC(=O)CNC(=O)[C@@H]1CCC(=O)N1)C(C)C)C(=O)N2 |  | inactive |  |
| CC[C@H](C)[C@@H]1NC(=O)CNC(=O)[C@@H]2CSSC[C@H](NC(=O)[C@H](CC(C)C)NC(=O)[C@H](CCCCN)NC1=O)C(=O)N[C@@H](Cc1cnc[nH]1)C(=O)N1CC[C@H](O)[C@H]1C(=O)N[C@H](C(=O)O)CSSC[C@H](NC(=O)[C@@H](NC(=O)CNC(=O)[C@@H]1CCC(=O)N1)C(C)C)C(=O)N2 |  | inactive |  |
| CC(C)C[C@@H]1NC(=O)[C@H](CCCCN)NC(=O)[C@H](Cc2ccc(O)cc2)NC(=O)CNC(=O)[C@@H]2CSSC[C@H](NC1=O)C(=O)N[C@@H](Cc1cnc[nH]1)C(=O)N[C@H](CCC(=O)O)C(=O)N[C@H](C(=O)O)CSSC[C@H](NC(=O)[C@@H](NC(=O)CNC(=O)[C@@H]1CCC(=O)N1)C(C)C)C(=O)N2 |  | Active | Activity (COS-7 [8]): Active |
| CC(C)C[C@@H]1NC(=O)[C@H](CCCCN)NC(=O)[C@H](Cc2ccc(O)cc2)NC(=O)CNC(=O)[C@@H]2CSSC[C@H](NC1=O)C(=O)N[C@@H](Cc1c[nH]c3ccccc13)C(=O)N1CC[C@H](O)[C@H]1C(=O)N[C@H](C(=O)O)CSSC[C@H](NC(=O)[C@@H](NC(=O)CNC(=O)[C@@H]1CCC(=O)N1)C(C)C)C(=O)N2 ([pGlu]GVCCGYKLCW[Pro(3S-OH)]C-OH; disulfide 4-13, 5-10) |  | Active |  |
| CC(C)C[C@@H]1NC(=O)[C@H](CCCCN)NC(=O)[C@H](Cc2ccc(O)cc2)NC(=O)CNC(=O)[C@@H]2CSSC[C@H](NC1=O)C(=O)N[C@@H](Cc1cnc[nH]1)C(=O)N[C@H](Cc1ccc(O)cc1)C(=O)N[C@H](C(=O)O)CSSC[C@H](NC(=O)[C@@H](NC(=O)CNC(=O)[C@@H]1CCC(=O)N1)C(C)C)C(=O)N2 |  | Active | Activity (COS-7 [8]): Active |
| CC(C)C[C@@H]1NC(=O)[C@H](CCCCN)NC(=O)[C@H](Cc2ccc(O)cc2)NC(=O)CNC(=O)[C@H]2CSSC[C@@H](NC1=O)C(=O)N[C@@H](Cc1cnc[nH]1)C(=O)N1CC[C@H](O)[C@H]1C(=O)N[C@@H](C(=O)O)CSSC[C@@H](NC(=O)[C@@H](NC(=O)CNC(=O)[C@@H]1CCC(=O)N1)C(C)C)C(=O)N2 |  | inactive |  |
| CC(C)C[C@@H]1NC(=O)[C@H](CCCCN)NC(=O)[C@H]2CCCN2C(=O)CNC(=O)[C@@H]2CSSC[C@H](NC1=O)C(=O)N[C@@H](Cc1cnc[nH]1)C(=O)N1CC[C@H](O)[C@H]1C(=O)N[C@H](C(=O)O)CSSC[C@H](NC(=O)[C@@H](NC(=O)CNC(=O)[C@@H]1CCC(=O)N1)C(C)C)C(=O)N2 |  | inactive |  |
| CC(C)C[C@@H]1NC(=O)[C@H](CCCCN)NC(=O)[C@H](Cc2ccc(O)cc2)NC(=O)CNC(=O)[C@@H]2CSSC[C@H](NC1=O)C(=O)N[C@@H](Cc1cnc[nH]1)C(=O)N1CC[C@H](O)[C@H]1C(=O)N[C@H](C(=O)O)CSSC[C@H](NC(=O)[C@@H](NC(=O)CNC(=O)[C@H](CC(N)=O)NC(=O)[C@@H](N)CCc1ccccc1)C(C)C)C(=O)N2 | Toxic |  | Activity (Rattus norvegicus [9]): Active |
| CC(C)C[C@@H]1NC(=O)[C@H](CCCCN)NC(=O)[C@H](CCCNC(=N)N)NC(=O)CNC(=O)[C@@H]2CSSC[C@H](NC1=O)C(=O)N[C@@H](Cc1cnc[nH]1)C(=O)N1CC[C@H](O)[C@H]1C(=O)N[C@H](C(=O)O)CSSC[C@H](NC(=O)[C@@H](NC(=O)CNC(=O)[C@@H]1CCC(=O)N1)C(C)C)C(=O)N2 ([pGlu]GVCCGRKLCH[Pro(3S-OH)]C-OH; disulfide 4-13, 5-10) |  | inactive |  |
| CC(C)C[C@@H]1NC(=O)[C@H](CCCCN)NC(=O)[C@H](Cc2ccc(O)cc2)NC(=O)CNC(=O)[C@@H]2CSSC[C@H](NC1=O)C(=O)N[C@@H](Cc1cccc3ccccc13)C(=O)N1CC[C@H](O)[C@H]1C(=O)N[C@H](C(=O)O)CSSC[C@H](NC(=O)[C@@H](NC(=O)CNC(=O)[C@@H]1CCC(=O)N1)C(C)C)C(=O)N2 |  | Active |  |
| CC(C)C[C@@H]1NC(=O)[C@H](CCCCN)NC(=O)[C@H](Cc2ccc(O)cc2)NC(=O)CNC(=O)[C@@H]2CSSC[C@H](NC1=O)C(=O)N[C@@H](Cc1cnc[nH]1)C(=O)N1Cc3ccccc3C[C@H]1C(=O)N[C@H](C(=O)O)CSSC[C@H](NC(=O)[C@@H](NC(=O)CNC(=O)[C@@H]1CCC(=O)N1)C(C)C)C(=O)N2 |  | Active | Activity (COS-7 [8]): Active |
